Results pooled from the literature.
Compare with care: the assays were run in different laboratories.
Cell line: MCF7
Effect on: cell growth or viability

CC(C)(C)[C@H](N)C(=O)Nc1ccccc1/N=c1\cc(-c2ccc3c(c2)OCCO3)oc2cc(F)ccc12
inhibition (CCK-8; 1 µM): 9.85%

CCCS(=O)(=O)Oc1ccc(C=NNC(=O)c2nc3ccccc3s2)cc1
cell death (MTT; 100 µM; 48 h): 46.6%

Cc1nc(NC(=O)N2CCC[C@H]2C(N)=O)sc1-c1ccnc(C(C)(C)C(F)(F)F)c1
EC50 (ATP luminescence; 5 days): 0.917 µM

NCCC(=O)Nc1ccc(/N=c2\cc(-c3ccc4c(c3)OCO4)oc3ccccc23)cc1
inhibition (CCK-8; 1 µM): 6.42%

COc1ccc(NC(=O)NCc2cn(Cc3ccc(Cl)cc3)nn2)cc1
viability (CCK-8; 50 µM; 48 h): 90.6%

CN(C)CCNC(=O)c1ccc(-c2nc3ccc4[nH]ncc4c3c3c2CCCCC3)cc1
GI50 (72 h): 3.32 µM

COc1ccc(C=NNC(=O)c2nc3ccccc3s2)cc1OS(C)(=O)=O
cell death (MTT; 100 µM; 48 h): 32.3%

CN(C)CCNC(=O)c1ccc(-c2nc3ccc4[nH]ncc4c3c3c2CCCCC3)c(F)c1
GI50 (72 h): 3.31 µM

COc1ccc(NC(=O)Nc2ccc(-c3cn(Cc4cccc(Cl)c4)nn3)cc2)cc1
viability (CCK-8; 50 µM; 48 h): 95.4%

O=C(NCc1cn(Cc2ccc(Br)cc2)nn1)Nc1ccccc1Br
viability (CCK-8; 50 µM; 72 h): 80.2%

NCCC(=O)Nc1ccccc1/N=c1\cc(-c2ccc3nc(N)oc3c2)oc2cc(O)ccc12
inhibition (CCK-8; 1 µM): 9.96%

CN(C)CCNC(=O)c1ccc(-c2nc3ccc4[nH]ncc4c3c3c2CCCC3)c(F)c1
GI50 (72 h): 3.32 µM

COc1ccc(NC(=O)NCc2cn(Cc3ccc(C)cc3)nn2)cc1
viability (CCK-8; 50 µM; 48 h): 97.7%

Nc1nc2ccc(-c3c/c(=N\c4ccccc4NC(=O)CCN4CCOCC4)c4ccccc4o3)cc2o1
inhibition (CCK-8; 1 µM): 7.35%

CC(C)C[C@@H](NC(=O)[C@H](C)NC(=O)CNC(=O)[C@@H](NC=O)C(C)C)C(=O)N[C@@H](C)C(=O)N[C@@H](C(=O)N[C@H](C(=O)N[C@@H](C(=O)N[C@@H](Cc1c[nH]c2ccccc12)C(=O)N[C@H](CC(C)C)C(=O)N[C@@H](Cc1c[nH]c2ccccc12)C(=O)N[C@H](CC(C)C)C(=O)N[C@@H](Cc1c[nH]c2ccccc12)C(=O)N[C@@H](C(=O)N[C@@H](Cc1c[nH]c2ccccc12)C(=O)NCCO)C(C)C)[C@H](C)O)C(C)C)C(C)C
GI50 (SRB; 48 h): 0.397 µM

COc1ccc(NC(=O)Nc2cccc(-c3cn(Cc4ccc(Br)cc4)nn3)c2)cc1
viability (CCK-8; 50 µM; 48 h): 95.6%

O=C(NCc1cn(Cc2cccc(Cl)c2)nn1)Nc1ccc(Cl)cc1
viability (CCK-8; 50 µM; 48 h): 82%

COc1ccc(NC(=O)Nc2cccc(-c3cn(Cc4cccc(Cl)c4)nn3)c2)cc1
viability (CCK-8; 50 µM; 72 h): 101%

Cc1n[nH]c2ccc3nc(-c4ccc(C(=O)NCCN(C)C)cc4F)c4c(c3c12)CCCC4
GI50 (72 h): 0.99 µM

O=C(Nc1cccc(-c2cn(Cc3ccc(Cl)cc3)nn2)c1)Nc1ccccc1Br
viability (CCK-8; 50 µM; 72 h): 69.6%

O=C(Nc1ccccc1/N=c1\cc(-c2ccc3c(c2)OCO3)oc2ccccc12)N1CCNCC1
inhibition (CCK-8; 1 µM): 13.5%

O=C(Nc1cccc(-c2cn(Cc3ccc(Br)cc3)nn2)c1)Nc1ccccc1Br
viability (CCK-8; 50 µM; 72 h): 76.8%

CCS(=O)(=O)Oc1ccc(C=NNC(=O)c2nc3ccccc3s2)cc1OC
cell death (MTT; 100 µM; 48 h): 40.5%

COc1ccc(NC(=O)Nc2ccc(-c3cn(Cc4ccc(Cl)cc4)nn3)cc2)cc1
viability (CCK-8; 50 µM; 48 h): 95.1%

CCNc1nc2ccc(-c3c/c(=N\c4ccccc4NC(=O)CCN)c4ccccc4o3)cc2o1
inhibition (CCK-8; 1 µM): 3.78%

COc1cc(C=NNC(=O)c2nc3ccccc3s2)ccc1O
cell death (MTT; 100 µM; 48 h): 16.6%

NCC(=O)Nc1ccccc1/N=c1\cc(-c2ccc3c(c2)OCO3)oc2c([N+](=O)[O-])cccc12
inhibition (CCK-8; 1 µM): 11.7%

COc1ccc(NC(=O)Nc2ccc(-c3cn(Cc4ccc(C)cc4)nn3)cc2)cc1
viability (CCK-8; 50 µM; 72 h): 87.4%

O=C(Nc1ccc(-c2cn(Cc3ccc(Cl)cc3)nn2)cc1)Nc1ccccc1Br
viability (CCK-8; 50 µM; 72 h): 104%

COc1ccc(NC(=O)NCc2cn(Cc3ccc(Br)cc3)nn2)cc1
viability (CCK-8; 50 µM; 72 h): 89.2%

CCOc1ccc(C(=O)CC(SCc2ccc(Cl)cc2)C(=O)OC)cc1 (stereo not shown)
EC50 (MTT; 48 h): 40 µM

O=C(Nc1ccc(Cl)cc1)Nc1ccc(-c2cn(Cc3cccc(Cl)c3)nn2)cc1
viability (CCK-8; 50 µM; 48 h): 91.8%

NCC(=O)Nc1ccccc1/N=c1\cc(-c2ccc3c(c2)OCO3)oc2ccccc12
inhibition (CCK-8; 1 µM): 10.9%

O=C(NCc1cn(Cc2ccc(Cl)cc2)nn1)Nc1ccccc1Br
viability (CCK-8; 50 µM; 48 h): 84.4%

COc1cccc2c1C(=O)c1c(O)c3c(c(O)c1C2=O)C[C@@](O)(C(=O)CO)C[C@@H]3O[C@H]1C[C@H](N)[C@H](O)[C@H](C)O1
IC50 (MTT; 24 h): 5.93 µM

Cc1n[nH]c2ccc3nc(-c4ccc(C(=O)NCCN(C)C)cc4)c4c(c3c12)CCCC4
GI50 (72 h): 2.4 µM

O=C(NCc1cn(Cc2ccc(Cl)cc2)nn1)Nc1ccc(Cl)cc1
viability (CCK-8; 50 µM; 72 h): 83.3%
